From ChEMBL document CHEMBL2150980 (Eur J Med Chem, 2012)

How the values were obtained:
[1] = molecular target: T1, Alpha-1B adrenergic receptor (Homo sapiens, UniProt P35368); assay: Displacement of [3H]prazosin from human cloned alpha1B adrenoceptor expressed in CHO cell membranes after 30 mins by liquid scintillation counter
T1 sequence (P35368 whole entry): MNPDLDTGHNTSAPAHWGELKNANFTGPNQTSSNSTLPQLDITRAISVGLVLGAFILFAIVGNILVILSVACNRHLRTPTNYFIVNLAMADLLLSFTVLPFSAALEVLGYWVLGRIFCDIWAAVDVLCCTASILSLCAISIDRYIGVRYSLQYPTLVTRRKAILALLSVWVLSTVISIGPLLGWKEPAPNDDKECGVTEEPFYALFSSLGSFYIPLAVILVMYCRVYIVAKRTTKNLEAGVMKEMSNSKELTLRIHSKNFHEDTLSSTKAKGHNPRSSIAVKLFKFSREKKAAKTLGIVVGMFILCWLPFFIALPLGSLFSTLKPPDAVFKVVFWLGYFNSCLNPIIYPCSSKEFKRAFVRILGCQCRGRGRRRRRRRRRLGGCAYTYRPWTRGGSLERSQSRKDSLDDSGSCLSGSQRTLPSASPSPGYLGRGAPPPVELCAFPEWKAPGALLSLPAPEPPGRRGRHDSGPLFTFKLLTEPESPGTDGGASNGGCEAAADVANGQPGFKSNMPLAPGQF

[2] = molecular target: T2, Alpha-1A adrenergic receptor (Homo sapiens, UniProt P35348); assay: Displacement of [3H]prazosin from human cloned alpha1A adrenoceptor expressed in CHO cell membranes after 30 mins by liquid scintillation counter
T2 sequence (P35348 whole entry): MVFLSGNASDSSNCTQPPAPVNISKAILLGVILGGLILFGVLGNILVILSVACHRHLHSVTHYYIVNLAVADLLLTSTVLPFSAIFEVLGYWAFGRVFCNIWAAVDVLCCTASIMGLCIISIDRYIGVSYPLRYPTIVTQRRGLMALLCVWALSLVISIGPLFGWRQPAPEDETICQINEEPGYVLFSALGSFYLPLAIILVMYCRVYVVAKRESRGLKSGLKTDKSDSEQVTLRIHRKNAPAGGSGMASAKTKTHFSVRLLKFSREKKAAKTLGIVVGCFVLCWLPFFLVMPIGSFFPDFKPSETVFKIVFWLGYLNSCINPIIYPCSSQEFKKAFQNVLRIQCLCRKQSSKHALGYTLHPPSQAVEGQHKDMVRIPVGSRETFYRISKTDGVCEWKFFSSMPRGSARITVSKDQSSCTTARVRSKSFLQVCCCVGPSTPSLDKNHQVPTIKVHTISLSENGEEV
Procedure, shortened: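 Membranes incubated 30 min at 25 °C with 0.5 nM [3H]-prazosin ± compound (0.3–1000 nM) in 50 mM buffer, pH 7.7, containing pargyline and 0.1% ascorbic acid. Unlabelled prazosin defined nonspecific binding. GF/B filtration, scintillation counting.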

[3] = molecular target: T3, Alpha-1D adrenergic receptor (Homo sapiens, UniProt P25100); assay: Displacement of [3H]prazosin from human cloned alpha1D adrenoceptor expressed in CHO cell membranes after 30 mins by liquid scintillation counter
T3 sequence (P25100 whole entry): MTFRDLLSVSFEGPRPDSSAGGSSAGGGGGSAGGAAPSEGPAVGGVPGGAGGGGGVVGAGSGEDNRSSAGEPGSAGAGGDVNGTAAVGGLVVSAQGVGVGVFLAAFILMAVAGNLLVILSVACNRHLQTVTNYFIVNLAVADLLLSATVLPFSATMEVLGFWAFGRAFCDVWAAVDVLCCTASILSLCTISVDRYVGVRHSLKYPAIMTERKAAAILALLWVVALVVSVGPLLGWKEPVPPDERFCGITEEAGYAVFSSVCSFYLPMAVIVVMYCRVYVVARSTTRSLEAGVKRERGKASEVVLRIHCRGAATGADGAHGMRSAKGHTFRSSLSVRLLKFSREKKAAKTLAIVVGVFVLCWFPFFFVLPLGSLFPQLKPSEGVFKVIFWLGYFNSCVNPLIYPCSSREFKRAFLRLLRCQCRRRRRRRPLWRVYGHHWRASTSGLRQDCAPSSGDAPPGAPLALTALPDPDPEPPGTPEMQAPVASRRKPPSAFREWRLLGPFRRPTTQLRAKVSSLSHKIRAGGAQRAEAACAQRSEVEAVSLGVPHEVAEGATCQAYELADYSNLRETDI

[4] = molecular target: T4, 5-hydroxytryptamine receptor 1A (Rattus norvegicus, UniProt P19327); assay: Displacement of [3H]-8-OH-DPAT from 5-HT1A receptor in rat hippocampal membranes after 30 mins by liquid scintillation counting; type: cell membranes, Hippocampus, Membrane
T4 sequence (P19327 whole entry): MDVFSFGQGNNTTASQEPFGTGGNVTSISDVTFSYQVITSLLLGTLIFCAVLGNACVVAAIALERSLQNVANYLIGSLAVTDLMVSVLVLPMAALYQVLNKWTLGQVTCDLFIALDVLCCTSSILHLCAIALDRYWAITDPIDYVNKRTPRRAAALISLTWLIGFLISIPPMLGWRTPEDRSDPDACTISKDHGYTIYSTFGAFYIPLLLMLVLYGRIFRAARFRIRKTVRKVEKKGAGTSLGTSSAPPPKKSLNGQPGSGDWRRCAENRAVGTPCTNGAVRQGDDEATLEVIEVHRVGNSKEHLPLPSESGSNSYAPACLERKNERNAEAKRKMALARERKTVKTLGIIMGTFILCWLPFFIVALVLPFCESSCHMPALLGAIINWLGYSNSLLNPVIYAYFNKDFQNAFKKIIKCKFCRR
Procedure, shortened: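 Crude rat hippocampal membranes in Tris-HCl 50 mM, pH 7.7, with pargyline and 4 mM CaCl2. […] Stopped by GF/B filtration, then scintillation counting. Ki from IC50 via Cheng–Prusoff; ≥3 experiments in triplicate.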

[5] = molecular target: T5, Alpha-1A adrenergic receptor (Cavia porcellus) (UniProt Q9WU25); assay: Inverse agonist activity at alpha1A adrenoceptor in guinea pig thoracic aorta assessed as inhibition of ca2+-induced IRT at 10 nM after 30 mins; type: functional, tissue-based
T5 sequence (whole entry): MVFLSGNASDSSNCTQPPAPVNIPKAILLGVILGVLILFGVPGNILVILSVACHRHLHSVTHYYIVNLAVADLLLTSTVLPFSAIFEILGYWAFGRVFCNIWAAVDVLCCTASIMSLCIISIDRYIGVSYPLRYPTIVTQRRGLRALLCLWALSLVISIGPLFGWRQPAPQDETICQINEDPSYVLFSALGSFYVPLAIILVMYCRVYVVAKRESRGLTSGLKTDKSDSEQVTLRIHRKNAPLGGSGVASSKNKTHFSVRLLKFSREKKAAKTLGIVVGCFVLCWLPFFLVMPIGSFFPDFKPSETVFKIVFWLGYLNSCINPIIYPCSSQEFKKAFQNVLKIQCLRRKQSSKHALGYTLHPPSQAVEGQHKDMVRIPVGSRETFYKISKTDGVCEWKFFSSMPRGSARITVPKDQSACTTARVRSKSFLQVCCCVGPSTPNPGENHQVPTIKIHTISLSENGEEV
Procedure, shortened: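 Tissue in Krebs equilibrated 1 h at 1 g, then given a single (−)-noradrenaline dose. Washed 1 h in Ca2+-free Krebs with 0.1 mM EDTA, with agonist reapplied until no contraction (internal Ca2+ stores depleted). Antagonist 10 nM for 30 min, then Ca2+ 1.8 mM added. Result is % decrease versus IRT without any agent; mean ± SE, 4–7 experiments.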

[6] = molecular target: T6, Adrenergic receptor alpha-2 (Rattus norvegicus, UniProt P22086+P19328+P22909); assay: Antagonist activity at alpha2 adrenoceptor in Sprague-Dawley rat prostatic vas deferens assessed as suppression of clonidine-mediated inhibition of twitch response after 30 mins; type: functional, tissue-based
T6 sequence (P22086 whole entry): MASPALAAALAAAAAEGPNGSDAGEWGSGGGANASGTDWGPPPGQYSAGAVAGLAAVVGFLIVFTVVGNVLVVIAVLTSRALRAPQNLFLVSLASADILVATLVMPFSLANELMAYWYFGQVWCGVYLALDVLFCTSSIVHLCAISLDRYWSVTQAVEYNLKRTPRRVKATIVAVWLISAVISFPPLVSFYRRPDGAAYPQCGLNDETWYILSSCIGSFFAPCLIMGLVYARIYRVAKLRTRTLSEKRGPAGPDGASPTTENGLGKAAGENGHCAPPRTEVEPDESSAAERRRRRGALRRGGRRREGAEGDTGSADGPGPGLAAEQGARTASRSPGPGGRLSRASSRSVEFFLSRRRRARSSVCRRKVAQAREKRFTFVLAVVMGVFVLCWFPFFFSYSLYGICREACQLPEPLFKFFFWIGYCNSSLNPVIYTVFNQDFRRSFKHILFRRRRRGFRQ
T6 sequence (P19328 whole entry): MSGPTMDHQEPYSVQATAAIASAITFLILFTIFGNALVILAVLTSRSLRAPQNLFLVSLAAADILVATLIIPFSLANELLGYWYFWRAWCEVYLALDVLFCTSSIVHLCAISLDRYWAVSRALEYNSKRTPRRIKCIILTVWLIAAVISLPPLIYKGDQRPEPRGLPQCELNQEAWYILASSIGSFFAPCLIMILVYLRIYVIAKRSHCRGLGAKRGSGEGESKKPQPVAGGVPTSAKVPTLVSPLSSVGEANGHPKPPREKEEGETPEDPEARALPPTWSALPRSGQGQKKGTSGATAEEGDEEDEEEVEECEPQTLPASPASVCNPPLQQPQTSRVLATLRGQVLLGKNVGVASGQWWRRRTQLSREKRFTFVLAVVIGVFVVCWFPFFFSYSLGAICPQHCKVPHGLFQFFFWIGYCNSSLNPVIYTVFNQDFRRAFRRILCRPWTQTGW
T6 sequence (P22909 whole entry): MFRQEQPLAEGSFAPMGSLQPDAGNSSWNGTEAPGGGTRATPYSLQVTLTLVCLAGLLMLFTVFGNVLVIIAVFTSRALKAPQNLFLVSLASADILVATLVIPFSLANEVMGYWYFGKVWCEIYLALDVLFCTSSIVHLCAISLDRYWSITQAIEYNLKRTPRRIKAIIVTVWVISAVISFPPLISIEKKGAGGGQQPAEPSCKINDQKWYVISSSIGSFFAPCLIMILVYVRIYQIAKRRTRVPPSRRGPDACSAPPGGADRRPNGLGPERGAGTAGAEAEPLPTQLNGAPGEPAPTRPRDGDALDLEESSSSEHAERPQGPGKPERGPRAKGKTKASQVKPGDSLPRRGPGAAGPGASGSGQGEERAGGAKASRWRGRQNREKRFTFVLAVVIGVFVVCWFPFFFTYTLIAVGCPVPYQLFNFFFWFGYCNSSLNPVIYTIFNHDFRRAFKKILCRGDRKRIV
Procedure, shortened: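 Prostatic vas deferens segments (1.5–2 cm) in Krebs at 37 °C, field-stimulated at 0.1 Hz with 3 ms square pulses, 20–40 V. Equilibrated 1 h at 0.35 g resting tension.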

Row | Ki [1] [µM] | Ki [2] [µM] | Ki [3] [µM] | Ki [4] [µM] | inhibition [5] [%] | pA2 [6] | SMILES
1 | 0.0339 | 0.00562 | 0.00398 | 0.0174 | – | – | COc1cccc(OC)c1OCCNC[C@@H]1COc2cccc(Cl)c2O1
2 | 0.102 | 0.0182 | 0.00741 | 0.0316 | – | – | COc1cccc(OC)c1OCCNC[C@@H]1COc2cccc(F)c2O1
3 | 0.398 | 0.0661 | 0.324 | 0.0174 | – | – | COc1cccc(OC)c1OCCNC[C@@H]1COc2cccc(O)c2O1
4 | 0.646 | 0.813 | 0.263 | 0.123 | – | – | COc1cccc(OC)c1OCCNC[C@@H]1COc2c(OC)cccc2O1
5 | 0.0794 | 0.0166 | 0.0166 | 0.0129 | – | – | COc1cccc(OC)c1OCCNC[C@@H]1COc2cccc(OC)c2O1
6 | – | – | – | – | 84 | 6.92 | COc1cccc(OC)c1OCCNC[C@H]1COc2ccccc2O1.Cl
